This is a sample that favours compounds with a hit; in the whole collection about 2.9% have one here.
NALP1 yeast inh – blocks the NALP1 inflammasome reconstituted in yeast; S. cerevisiae NALP1/ASC/caspase-1 growth, X-gal OD620, 72 h; inhibition, % at 10 µM; 280,000 compounds, 0.61% hits; AID 2071; in the data active = inhibition mostly above about 24%, no sharp cut-off; inactive = mostly below about 32%
Mot1-301 SUMO – SUMOylation pathway inhibition by Mot1-301 growth rescue. S. cerevisiae Mot1-301 growth rescue, ATP luminescence, 38.5C; percent above DMSO median, 100 means doubled. growth rescue, % at 18.8 µM. 320,000 compounds, 1% hits. AID 2716;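 active = every valid replicate shows activation above 250% relative to neutral control wells; inactive = the rest, any valid replicate at or below 250%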
IMP-1 inhibitor – blocks Pseudomonas aeruginosa IMP-1 metallo-beta-lactamase; inhibition, % at 5.6 µM; purified IMP-1, nitrocefin hydrolysis, epi-absorbance fluorescence; AID 1556; 290,000 compounds, 0.45% hits;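 active = inhibition above the mean plus 3 SD of all compounds in the same screening run, cut at about 4.5% in these data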
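Material – recombinant IMP-1 enzyme, purified · Amount – IMP-1 0.2 nM before substrate addition · Medium – HEPES buffer pH 7.1 with ZnSO4 and Brij 35 · Timing – 25 °C, 15 min preincubation, 25 min reaction · Measured by – plate fluorescence quenching by hydrolysis product, ex 480/em 530 nm · Read-out – percent enzyme inhibition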
PolyA inhibitor – yeast polyadenylation inhibition; S. cerevisiae SKY197-pL101 polyadenylation reporter, beta-gal luminescence; efflux-impaired pdr1/pdr3 knockout yeast; score 100 = 6 SD above DMSO; activity score, % at 12 µM; 300,000 compounds, 0.02% hits; AID 1875;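 active = lowest replicate activity score at least 50, where 100 means six control SD above control mean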;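 note: yeast exposed to compound for 9 h at 30 °C; higher score means more reporter readthrough which indicates perturbed polyadenylation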
NLRP3 yeast inh – NALP3 inhibition in yeast | Yeast reconstituted NLRP3/ASC/caspase-1, beta-gal luminescence, 24 h | inhibition, % at 10 µM | 330,000 compounds, 0.39% hits;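 active = inhibition of 50% or more; inactive = inhibition below 50%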
VIM-2 inhibitor – inhibitors of Pseudomonas aeruginosa VIM-2 metallo-beta-lactamase | inhibition, % at 5.6 µM | purified VIM-2, nitrocefin hydrolysis, epi-absorbance fluorescence | 290,000 compounds, 0.89% hits;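 active = inhibition above the mean of all tested compounds plus 3 SD, cutoff set per screening run, cut at about 7.5% in these data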;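 note: red hydrolysis product quenches plate fluorescence so inhibitors raise well fluorescence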
Mot1 SUMO dose – inhibits SUMO pathway, affecting Mot1-301 yeast growth. 2,300 tested, under 10 active. S. cerevisiae Mot1-301 galactose growth, ATP luminescence, 24 h; -100 = growth of slx-deleted rescue strain. growth activity, percent, % at 42 µM. shares compounds with Mot1-301 SUMO;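 active = Signal drops as the depositor expects, and the fitted half-maximal dose is no more than ten times the top valid tested dose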;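 note: more negative values mean stronger growth rescue toward the control strain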
Hits are given with their value; – = inactive; · = not tested or not shown; + = active, no number.

SMILES	NALP1 yeast inh	Mot1-301 SUMO	IMP-1 inhibitor	PolyA inhibitor	NLRP3 yeast inh	VIM-2 inhibitor	Mot1 SUMO dose
COc1cc(/C=C2\N=C(c3ccccc3)OC2=O)ccc1OC(C)=O	–	–	–	–	–	–	·
CC(C)(C)C(=O)NC1CCN(CC(=O)Nc2ccc3c(c2)OCO3)CC1	–	490.0	–	–	–	–	–
CC(=O)Nc1ccc(S(=O)(=O)N(C)CC(=O)OC(C)C(=O)NC2CCCCC2)cc1 (stereo unspecified)	·	–	·	–	–	·	·
COc1ccc(/C=C/c2cccc[n+]2C)c(O)c1	–	–	–	–	–	–	·
Cc1ccccc1CN1CCNC(=O)C1CC(=O)NCCN1CCCCC1=O (stereo unspecified)	–	–	–	–	–	–	·
CCc1ccccc1N(C)S(=O)(=O)c1ccc(-c2cc(C)no2)s1	–	–	–	–	–	–	·
COC(=O)c1cn(CC(=O)Nc2ccccc2C)c2ccccc12	–	–	–	–	–	–	·
O=C(Nc1nccs1)c1ccc(-c2ccc(Cl)cc2)o1	–	–	–	–	–	–	·
CCOC(=O)c1cc2c(ccn2-c2ccc(F)cc2)n1CC(=O)N1CCN(C(=O)c2ccco2)CC1	–	378	–	–	–	–	–
Cc1ccc(-c2csc(N3CCC[C@@H]3C(=O)NCCn3c(-c4ccncc4)nc4ccccc43)n2)cc1	–	–	–	–	–	–	·
Cc1ccccc1CSc1n[nH]c(NS(=O)(=O)c2ccccc2)n1	–	+	–	–	–	–	–
Cc1c(C(=O)NC(C)C)oc2c1-c1[nH]ncc1CC2	–	+	–	–	–	–	–
COc1ccc(C=O)cc1OC(=O)N1CCOCC1	–	–	–	–	–	–	·
O=C(NCc1cccnc1)Nc1ccccc1	–	564	–	–	–	–	–
CC(C)(C)NC(=O)C(c1cccs1)N(C(=O)c1csnn1)c1ccccc1F (stereo unspecified)	–	–	–	–	–	–	·
CCCc1ccc(S(=O)(=O)NCCc2ccncc2)cc1	–	541	–	–	–	–	–
Cc1cc(C)c(NC(=O)Cn2c([N+](=O)[O-])cnc2C)c(C)c1	·	+	–	–	–	–	–
O=C(CSc1nc2c(cnn2-c2cccc(Cl)c2)c(=O)[nH]1)NCCC1=CCCCC1	·	–	·	·	–	·	·
O=c1cc(-c2ccccc2)nc(N2CCN(Cc3ccccc3)CC2)[nH]1	·	479	–	–	–	–	–
CC1(C)Cc2c(cnn2-c2ccc(F)cc2)C(NC(=O)CCCN2CCCCC2=O)C1 (stereo unspecified)	–	523	–	–	–	–	–
CN(C)/C=N/NC(=O)c1ccccc1	–	921	–	–	–	–	–
O=C(c1cccc(S(=O)(=O)NCc2ccccc2)c1)N1CCCC(C(F)(F)F)C1 (stereo unspecified)	·	–	·	–	–	·	·
Nc1cc(-c2ccc(Cl)cc2)nn1S(=O)(=O)c1ccc(Cl)cc1	–	545	–	–	–	–	–
O=C(COc1cccc2cccnc12)N1CCc2ccccc21	–	561	–	–	–	–	–
COc1ccc(NC(=O)COc2ccccc2)c(OC)c1	–	–	–	–	–	–	·
O=C(Nc1cccc(C(=O)Nc2ccc(F)cc2F)c1)c1ccccc1	–	+	–	–	–	–	–
O=C1NC(c2ccccc2)(C(F)(F)F)SC2=NCCCN12 (stereo unspecified)	–	–	–	–	–	–	·

High-throughput results: PubChem, several laboratories
